Tested on: U2OS
Experiment: Multiplex assay against U2OS
Format: toxicity, cell-based
Details: human
Method in brief: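 Cells stained live at seeding with Hoechst33342, BioTracker Green Microtubule Cytoskeleton Dye, MitoTracker Red and Annexin V Alexa Fluor 680 were imaged on a CQ1 microscope at 37°C and 5% CO2 after compound addition. Their classification by CellPathfinder machine-learning gating ran from Hoechst high-intensity objects versus normal cells, to healthy, pyknosed or fragmented nuclei among normal cells, to mitotic or apoptotic among pyknosed cells. Tubulin, mitochondrial-mass and membrane-permeability phenotypes are per cents of healthy-nucleus cells.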

[1] = 12 h, 1 µM, compound concentration 1 uM, replicate 1
[2] = 12 h, 1 µM, compound concentration 1 uM, replicate 2
[3] = 12 h, 10 µM, compound concentration 10 uM, replicate 1
[4] = 12 h, 10 µM, compound concentration 10 uM, replicate 2
[5] = 24 h, 1 µM, compound concentration 1 uM, replicate 1
[6] = 24 h, 1 µM, compound concentration 1 uM, replicate 2
[7] = 24 h, 10 µM, compound concentration 10 uM, replicate 1
[8] = 24 h, 10 µM, compound concentration 10 uM, replicate 2
[9] = 48 h, 1 µM, compound concentration 1 uM, replicate 1
[10] = 48 h, 1 µM, compound concentration 1 uM, replicate 2
[11] = 48 h, 10 µM, compound concentration 10 uM, replicate 1
[12] = 48 h, 10 µM, compound concentration 10 uM, replicate 2

For C=CC(=O)Nc1cccc(C(=O)Nc2ccc(Nc3cc(-c4[nH]c(SC)nc4C)ccn3)cc2)c1, the “Population Apoptotic (%)” value [1] was 52%, the “Population Fragmented Nuclei (%)” value [1] was 9% and the “Population Healthy Nuclei (%)” value [1] was 78%. The “Population Hoechst High Intensity Objects (%)” value [1] was 8%, the “Population Membrane Permeable-Phenotype (%)” value [1] was 4% and the “Population Mitochondria Different-Phenotype (%)” value [1] was 8%. For the same compound, the “Population Mitotic Cells (%)” value [1] was 47%, the “Population Normal (%)” value [1] was 91% and the “Population Pyknosed Nuclei (%)” value [1] was 12%. The “Population Tubulin-Different-Phenotype (%)” value [1] was 11%, the “Total Cell Count” value [1] was 259 and the “Population Apoptotic (%)” value [2] was 0%. The “Population Fragmented Nuclei (%)” value [2] was 2%, the “Population Healthy Nuclei (%)” value [2] was 94% and the “Population Hoechst High Intensity Objects (%)” value [2] was 14%. The “Population Membrane Permeable-Phenotype (%)” value [2] was 0%, the “Population Mitochondria Different-Phenotype (%)” value [2] was 7% and the “Population Mitotic Cells (%)” value [2] was 100%. For the same compound, the “Population Normal (%)” value [2] was 85%, the “Population Pyknosed Nuclei (%)” value [2] was 2% and the “Population Tubulin-Different-Phenotype (%)” value [2] was 23%. The “Total Cell Count” value [2] was 112, the “Population Fragmented Nuclei (%)” value [3] was 7% and the “Population Healthy Nuclei (%)” value [3] was 77%. The “Population Hoechst High Intensity Objects (%)” value [3] was 6%, the “Population Membrane Permeable-Phenotype (%)” value [3] was 3% and the “Population Mitochondria Different-Phenotype (%)” value [3] was 8%. The “Population Mitotic Cells (%)” value [3] was 59%, the “Population Normal (%)” value [3] was 93% and the “Population Pyknosed Nuclei (%)” value [3] was 14%. For the same compound, the “Population Tubulin-Different-Phenotype (%)” value [3] was 9%, the “Total Cell Count” value [3] was 171 and the “Population Apoptotic (%)” value [4] was 40%. For the same compound, the “Population Fragmented Nuclei (%)” value [4] was 6%, the “Population Healthy Nuclei (%)” value [4] was 83% and the “Population Hoechst High Intensity Objects (%)” value [4] was 18%. The “Population Membrane Permeable-Phenotype (%)” value [4] was 7%, the “Population Mitochondria Different-Phenotype (%)” value [4] was 12% and the “Population Mitotic Cells (%)” value [4] was 60%. The “Population Normal (%)” value [4] was 81%, the “Population Pyknosed Nuclei (%)” value [4] was 10% and the “Population Tubulin-Different-Phenotype (%)” value [4] was 12%. For the same compound, the “Total Cell Count” value [4] was 78, the “Population Apoptotic (%)” value [5] was 40% and the “Population Fragmented Nuclei (%)” value [5] was 13%. For the same compound, the “Population Healthy Nuclei (%)” value [5] was 76%, the “Population Hoechst High Intensity Objects (%)” value [5] was 4% and the “Population Membrane Permeable-Phenotype (%)” value [5] was 5%. The “Population Mitochondria Different-Phenotype (%)” value [5] was 5%, the “Population Mitotic Cells (%)” value [5] was 60% and the “Population Normal (%)” value [5] was 95%. The “Population Pyknosed Nuclei (%)” value [5] was 10%, the “Population Tubulin-Different-Phenotype (%)” value [5] was 18% and the “Total Cell Count” value [5] was 278. For the same compound, the “Population Apoptotic (%)” value [6] was 37%, the “Population Fragmented Nuclei (%)” value [6] was 3% and the “Population Healthy Nuclei (%)” value [6] was 87%. The “Population Membrane Permeable-Phenotype (%)” value [6] was 2%, the “Population Mitochondria Different-Phenotype (%)” value [6] was 10% and the “Population Mitotic Cells (%)” value [6] was 62%. For the same compound, the “Population Pyknosed Nuclei (%)” value [6] was 8%, the “Population Tubulin-Different-Phenotype (%)” value [6] was 25% and the “Total Cell Count” value [6] was 122. The “Population Apoptotic (%)” value [7] was 52%, the “Population Fragmented Nuclei (%)” value [7] was 7% and the “Population Healthy Nuclei (%)” value [7] was 83%. For the same compound, the “Population Hoechst High Intensity Objects (%)” value [7] was 5%, the “Population Membrane Permeable-Phenotype (%)” value [7] was 5% and the “Population Mitochondria Different-Phenotype (%)” value [7] was 6%. For the same compound, the “Population Mitotic Cells (%)” value [7] was 47%, the “Population Normal (%)” value [7] was 94% and the “Population Pyknosed Nuclei (%)” value [7] was 8%. For the same compound, the “Population Tubulin-Different-Phenotype (%)” value [7] was 6%, the “Total Cell Count” value [7] was 208 and the “Population Apoptotic (%)” value [8] was 40%. The “Population Fragmented Nuclei (%)” value [8] was 5%, the “Population Healthy Nuclei (%)” value [8] was 85% and the “Population Hoechst High Intensity Objects (%)” value [8] was 11%. For the same compound, the “Population Membrane Permeable-Phenotype (%)” value [8] was 8%, the “Population Mitochondria Different-Phenotype (%)” value [8] was 14% and the “Population Mitotic Cells (%)” value [8] was 60%. The “Population Normal (%)” value [8] was 88%, the “Population Pyknosed Nuclei (%)” value [8] was 9% and the “Population Tubulin-Different-Phenotype (%)” value [8] was 12%. For the same compound, the “Total Cell Count” value [8] was 95, the “Population Apoptotic (%)” value [9] was 37% and the “Population Fragmented Nuclei (%)” value [9] was 5%. The “Population Healthy Nuclei (%)” value [9] was 86%, the “Population Hoechst High Intensity Objects (%)” value [9] was 3% and the “Population Membrane Permeable-Phenotype (%)” value [9] was 4%. For the same compound, the “Population Mitochondria Different-Phenotype (%)” value [9] was 10%, the “Population Mitotic Cells (%)” value [9] was 62% and the “Population Normal (%)” value [9] was 96%. For the same compound, the “Population Pyknosed Nuclei (%)” value [9] was 7%, the “Population Tubulin-Different-Phenotype (%)” value [9] was 17% and the “Total Cell Count” value [9] was 291. For the same compound, the “Population Apoptotic (%)” value [10] was 18%, the “Population Fragmented Nuclei (%)” value [10] was 6% and the “Population Healthy Nuclei (%)” value [10] was 85%. For the same compound, the “Population Hoechst High Intensity Objects (%)” value [10] was 4%, the “Population Membrane Permeable-Phenotype (%)” value [10] was 6% and the “Population Mitochondria Different-Phenotype (%)” value [10] was 13%. For the same compound, the “Population Mitotic Cells (%)” value [10] was 81%, the “Population Normal (%)” value [10] was 95% and the “Population Pyknosed Nuclei (%)” value [10] was 8%. The “Population Tubulin-Different-Phenotype (%)” value [10] was 28%, the “Total Cell Count” value [10] was 117 and the “Population Apoptotic (%)” value [11] was 31%. The “Population Fragmented Nuclei (%)” value [11] was 7%, the “Population Healthy Nuclei (%)” value [11] was 84% and the “Population Hoechst High Intensity Objects (%)” value [11] was 3%. The “Population Membrane Permeable-Phenotype (%)” value [11] was 2%, the “Population Mitochondria Different-Phenotype (%)” value [11] was 9% and the “Population Mitotic Cells (%)” value [11] was 68%. The “Population Normal (%)” value [11] was 96%, the “Population Pyknosed Nuclei (%)” value [11] was 8% and the “Total Cell Count” value [11] was 316. The “Population Apoptotic (%)” value [12] was 11%, the “Population Fragmented Nuclei (%)” value [12] was 9% and the “Population Healthy Nuclei (%)” value [12] was 80%. The “Population Hoechst High Intensity Objects (%)” value [12] was 9%, the “Population Membrane Permeable-Phenotype (%)” value [12] was 4% and the “Population Mitochondria Different-Phenotype (%)” value [12] was 17%. For the same compound, the “Population Mitotic Cells (%)” value [12] was 88%, the “Population Normal (%)” value [12] was 90% and the “Population Pyknosed Nuclei (%)” value [12] was 10%. The “Population Tubulin-Different-Phenotype (%)” value [12] was 10% and the “Total Cell Count” value [12] was 133.

— ChEMBL document CHEMBL4689842, “EUbOPEN Chemogenomics Library wave 1” (2021)
